In ChEMBL document CHEMBL1125283, “Improvement in potency of an oxytocin antagonist after systematic substitutions with L-tryptophan” (J Med Chem, 1991):
Numbered stars: 1 amine (or outer) side, 2 acyl side, 3 side chain; on linkers, the order of the positions; unused ones are H or OH. Bridge positions count the residues as written; N and C are the ends. Square brackets hold non-standard residues; d marks the D form. Peptide text beside a SMILES is read from it. X1 = O=C(CC1(S[*:2])CCCCC1)[*:1]

Assays:
Rattus norvegicus [1] = organism: Rattus norvegicus; experiment: Competitive antagonist activity on oxytocin contractile action in isolated rat uterus; type: functional; conditions: read-out: pA2 (converted)
Outline: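 Uteri isolated from rats in natural estrus, bathed in Van Dyke-Hastings solution with 0.5 mM Mg2+. Isometric contractions to OT doses recorded by force-displacement transducer; response quantified as integrated area under peaks. Synthetic OT (450 units/mg) standard. pA2 by Schild method from at least four separate assays; mixed agonist/antagonist potencies approximated.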

Rattus norvegicus [2] = organism: Rattus norvegicus; experiment: Compound was evaluated for the competitive antagonism to Arginine vasopressin (AVP) in rat antidiuretic assay; type: functional, organism-based; conditions: Urine, read-out: pA2 (converted)
Outline: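 Water-loaded rats under ethanol anesthesia; antidiuretic response to AVP standard. In vivo pA2 estimated by dividing the effective dose (molar level of antagonist halving the agonist response) by an estimated distribution volume of 67 mL/kg.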

Row | Compound | Kb (Rattus norvegicus [1]) [µM] | Kb (Rattus norvegicus [2]) [µM]
1 | CC[C@H](C)[C@@H]1NC(=O)[C@@H](Cc2c[nH]c3ccccc23)NC(=O)CC2(CCCCC2)SSC[C@@H](C(=O)N2CCC[C@H]2C(=O)N[C@@H](CCCN=C(N)N)C(=O)N[C@@H](Cc2cn(C=O)c3ccccc23)C(N)=O)NC(=O)[C@H](CC(N)=O)NC(=O)[C@H](CCC(N)=O)NC1=O | 0.0214 | 
2 | CC[C@H](C)[C@@H]1NC(=O)[C@@H](Cc2c[nH]c3ccccc23)NC(=O)CC2(CCCCC2)SSC[C@@H](C(=O)N[C@@H](Cc2c[nH]c3ccccc23)C(=O)N[C@@H](CCCN=C(N)N)C(=O)NCC(N)=O)NC(=O)[C@H](CC(N)=O)NC(=O)[C@H](CCC(N)=O)NC1=O | 0.00871 | > 1.58
3 | CC[C@H](C)[C@@H]1NC(=O)[C@@H](Cc2c[nH]c3ccccc23)NC(=O)CC2(CCCCC2)SSC[C@@H](C(=O)N2CCC[C@H]2C(=O)N[C@@H](CCCN=C(N)N)C(=O)NCC(N)=O)NC(=O)[C@H](CC(N)=O)NC(=O)[C@H](CCC(N)=O)NC1=O ([dW]IQNCPRG-NH2; linker N-5 via X1) |  | > 1.26
4 | CC[C@H](C)[C@@H]1NC(=O)[C@H](Cc2c[nH]c3ccccc23)NC(=O)CC2(CCCCC2)SSC[C@@H](C(=O)N2CCC[C@H]2C(=O)N[C@@H](CCCN=C(N)N)C(=O)NCC(N)=O)NC(=O)[C@H](CC(N)=O)NC(=O)[C@H](CCC(N)=O)NC1=O (WIQNCPRG-NH2; linker N-5 via X1) | 0.316 | 
5 | CC[C@H](C)[C@H](NC(=O)[C@@H](Cc1c[nH]c2ccccc12)NC(=O)CC12CC3CC(CC(C3)C1)C2)C(=O)N[C@@H](CCC(N)=O)C(=O)N[C@@H](CC(N)=O)C(=O)N[C@@H](Cc1c[nH]c2ccccc12)C(=O)N1CCC[C@H]1C(=O)N[C@@H](CCCN=C(N)N)C(=O)NCC(N)=O | 0.302 | 
6 | CC[C@H](C)[C@@H]1NC(=O)[C@@H](Cc2c[nH]c3ccccc23)NC(=O)CC2(CCCCC2)SSC[C@@H](C(=O)N2CCC[C@H]2C(=O)N[C@@H](CCCN=C(N)N)C(=O)N[C@@H](Cc2c[nH]c3ccccc23)C(N)=O)NC(=O)[C@H](CC(N)=O)NC(=O)[C@H](CCC(N)=O)NC1=O | 0.00933 | > 1
7 | CC[C@H](C)[C@@H]1NC(=O)[C@@H](Cc2c[nH]c3ccccc23)NC(=O)CC2(CCCCC2)SSC[C@@H](C(=O)N2CCC[C@H]2C(=O)N[C@@H](Cc2c[nH]c3ccccc23)C(=O)NCC(N)=O)NC(=O)[C@H](CC(N)=O)NC(=O)[C@H](CCC(N)=O)NC1=O | 0.00603 | > 1
8 | CC[C@H](C)[C@@H]1NC(=O)[C@@H](Cc2c[nH]c3ccccc23)NC(=O)CC2(CCCCC2)SSC[C@@H](C(=O)N2c3ccccc3C[C@H]2C(=O)N[C@@H](CCCN=C(N)N)C(=O)NCC(N)=O)NC(=O)[C@H](CC(N)=O)NC(=O)[C@H](CCC(N)=O)NC1=O | 0.012 | 
9 | CC[C@H](C)[C@H](NC(=O)[C@@H](Cc1c[nH]c2ccccc12)NC(=O)CC12CC3CC(CC(C3)C1)C2)C(=O)N[C@@H](CCC(N)=O)C(=O)N[C@@H](CC(N)=O)C(=O)N[C@H](C(=O)N1CCC[C@H]1C(=O)N[C@@H](CCCN=C(N)N)C(=O)NCC(N)=O)C(C)C | 4.27 | 
10 | CC[C@H](C)[C@H](NC(=O)[C@@H](Cc1c[nH]c2ccccc12)NC(=O)[C@H](Cc1c[nH]c2ccccc12)NC(C)=O)C(=O)N[C@@H](CCC(N)=O)C(=O)N[C@@H](CC(N)=O)C(=O)N[C@H](C(=O)N1CCC[C@H]1C(=O)N[C@@H](CCCN=C(N)N)C(=O)NCC(N)=O)C(C)C | 3.72 | 
